In ChEMBL document CHEMBL4325889, “Natural products hybrids: 3,5,4'-Trimethoxystilbene-5,6,7-trimethoxyflavone chimeric analogs as potential cytotoxic agents against diverse human cancer cells” (Eur J Med Chem, 2019):
Activity calls are given as the source filed them. No cut-off for these calls is given here.

Legend:
CAKI-1 = assay: Growth inhibition of human Caki1 cells at 10 uM after 48 hrs by SRB assay relative to control; type: functional; details: CAKI-1, 48 h, read-out: GI
How it was run: (§1)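 Screened at the National Cancer Institute by the standard NCI protocol using the sulforhodamine B assay, which measures cellular protein. Single dose of 10 µM. Result is percent growth inhibition; values above 100% mean cell number fell below the initial population. Values are the average of duplicates.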

HCT-116 = assay: Growth inhibition of human HCT116 cells at 10 uM after 48 hrs by SRB assay relative to control; type: functional; details: HCT-116, 48 h, read-out: GI; how it was run: as §1
HCT-15 = assay: Growth inhibition of human HCT15 cells at 10 uM after 48 hrs by SRB assay relative to control; type: functional; details: HCT-15, 48 h, read-out: GI; how it was run: as §1
SK-MEL-2 = assay: Growth inhibition of human SK-MEL-2 cells at 10 uM after 48 hrs by SRB assay relative to control; type: functional; details: SK-MEL-2, 48 h, read-out: GI; how it was run: as §1
UACC-62 = assay: Growth inhibition of human UACC62 cells at 10 uM after 48 hrs by SRB assay relative to control; type: functional; details: UACC-62, 48 h, read-out: GI
How it was run: (§2)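 NCI screen against its human cancer cell line panel by the standard NCI protocol, SRB protein stain. Single dose of 10 μM. Percent growth inhibition versus control; values above 100% mean the cell population fell below the starting number. Each value is the mean of duplicates.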

OVCAR-3 = assay: Growth inhibition of human OVCAR3 cells at 10 uM after 48 hrs by SRB assay relative to control; type: functional; details: OVCAR-3, 48 h, read-out: GI; how it was run: as §1
SR = assay: Growth inhibition of human SR cells at 10 uM after 48 hrs by SRB assay relative to control; type: functional; details: read-out: GI; how it was run: as §2
SF-268 = assay: Growth inhibition of human SF268 cells at 10 uM after 48 hrs by SRB assay relative to control; type: functional; details: SF-268, 48 h, read-out: GI; how it was run: as §1
[1] = Cytotoxicity against human IOSE-80PC cells after 48 hrs by MTT assay; type: cell-based
How it was run: (§3)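 Normal human lung epithelial L132 and ovarian epithelial IOSE-80PC cells were tested by MTT viability assay, and IC50 was determined.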

SNB-19 = assay: Growth inhibition of human SNB19 cells at 10 uM after 48 hrs by SRB assay relative to control; type: functional; details: SNB-19, 48 h, read-out: GI; how it was run: as §2
OVCAR-8 = assay: Growth inhibition of human OVCAR8 cells at 10 uM after 48 hrs by SRB assay relative to control; type: functional; details: OVCAR-8, 48 h, read-out: GI; how it was run: as §1
KM12 = assay: Growth inhibition of human KM12 cells at 10 uM after 48 hrs by SRB assay relative to control; type: functional; details: KM12, 48 h, read-out: GI; how it was run: as §1
IGROV-1 = assay: Growth inhibition of human IGROV1 cells at 10 uM after 48 hrs by SRB assay relative to control; type: functional; details: IGROV-1, 48 h, read-out: GI; how it was run: as §1
U-251 = assay: Growth inhibition of human U251 cells at 10 uM after 48 hrs by SRB assay relative to control; type: functional; details: U-251, 48 h, read-out: GI; how it was run: as §2
OVCAR-5 = assay: Growth inhibition of human OVCAR5 cells at 10 uM after 48 hrs by SRB assay relative to control; type: functional; details: OVCAR-5, 48 h, read-out: GI; how it was run: as §1
SK-MEL-5 = assay: Growth inhibition of human SK-MEL-5 cells at 10 uM after 48 hrs by SRB assay relative to control; type: functional; details: SK-MEL-5, 48 h, read-out: GI; how it was run: as §1
SW-620 = assay: Growth inhibition of human SW620 cells at 10 uM after 48 hrs by SRB assay relative to control; type: functional; details: SW-620, 48 h, read-out: GI; how it was run: as §2
HOP-92 = assay: Growth inhibition of human HOP92 cells at 10 uM after 48 hrs by SRB assay relative to control; type: functional; details: HOP-92, 48 h, read-out: GI; how it was run: as §1
L132 = assay: Cytotoxicity against human L-132 cells after 48 hrs by MTT assay; type: cell-based; details: L132, 48 h; how it was run: as §3
MDA-MB-468 = assay: Growth inhibition of human MDA-MB-468 cells at 10 uM after 48 hrs by SRB assay relative to control; type: functional; details: MDA-MB-468, 48 h, read-out: GI; how it was run: as §1
ACHN = assay: Growth inhibition of human ACHN cells at 10 uM after 48 hrs by SRB assay relative to control; type: functional; details: read-out: GI; how it was run: as §1
HT-29 = assay: Growth inhibition of human HT-29 cells at 10 uM after 48 hrs by SRB assay relative to control; type: functional; details: HT-29, 48 h, read-out: GI; how it was run: as §1
HeLa [2] = assay: Induction of apoptosis in human HeLa cells assessed as late apoptotic cells at 5 uM by Annexin V-FITC/propidium iodide staining based flow cytometry (reference value: 6.9%); type: functional
How it was run: (§4)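 HeLa human cervical cancer cells treated with increasing concentrations or for increasing incubation times. Cells stained with annexin V-FITC and propidium iodide and analysed by FACS. Gating: early apoptotic = annexin+/PI−, late apoptotic = annexin+/PI+.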

HeLa [3] = assay: Induction of apoptosis in human HeLa cells assessed as necrotic cells after 24 hrs by Annexin V-FITC/propidium iodide staining based flow cytometry (reference value: 0.9%); type: functional; how it was run: as §4
HeLa [4] = assay: Induction of apoptosis in human HeLa cells assessed as early apoptotic cells after 48 hrs by Annexin V-FITC/propidium iodide staining based flow cytometry (reference value: 2.6%); type: functional; how it was run: as §4
HeLa [5] = assay: Induction of apoptosis in human HeLa cells assessed as late apoptotic cells at 2.5 uM by Annexin V-FITC/propidium iodide staining based flow cytometry (reference value: 6.9%); type: functional; how it was run: as §4
HeLa [6] = assay: Induction of apoptosis in human HeLa cells assessed as necrotic cells after 12 hrs by Annexin V-FITC/propidium iodide staining based flow cytometry (reference value: 0.9%); type: functional; how it was run: as §4
HeLa [7] = assay: Induction of apoptosis in human HeLa cells assessed as early apoptotic cells at 2.5 uM by Annexin V-FITC/propidium iodide staining based flow cytometry (reference value: 5.7%); type: functional; how it was run: as §4
HeLa [8] = assay: Antiproliferative activity against human HeLa cells after 48 hrs by MTT assay; type: functional, cell-based
How it was run: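 HeLa cervical cancer cells, growth inhibition measured by MTT viability assay, and IC50 determined.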

HeLa [9] = assay: Induction of apoptosis in human HeLa cells assessed as late apoptotic cells after 24 hrs by Annexin V-FITC/propidium iodide staining based flow cytometry (reference value: 3.6%); type: functional; how it was run: as §4
HeLa [10] = assay: Induction of apoptosis in human HeLa cells assessed as necrotic cells at 5 uM by Annexin V-FITC/propidium iodide staining based flow cytometry (reference value: 2.2%); type: functional; how it was run: as §4
HeLa [11] = assay: Induction of apoptosis in human HeLa cells assessed as early apoptotic cells after 24 hrs by Annexin V-FITC/propidium iodide staining based flow cytometry (reference value: 2.6%); type: functional; how it was run: as §4
HeLa [12] = assay: Induction of apoptosis in human HeLa cells assessed as early apoptotic cells at 10 uM by Annexin V-FITC/propidium iodide staining based flow cytometry (reference value: 5.7%); type: functional; how it was run: as §4
HeLa [13] = assay: Induction of apoptosis in human HeLa cells assessed as early apoptotic cells after 12 hrs by Annexin V-FITC/propidium iodide staining based flow cytometry (reference value: 2.6%); type: functional; how it was run: as §4

Structure (SMILES)	inhibition of growth at 10 µM (CAKI-1) [%]	inhibition of growth at 10 µM (HCT-116) [%]	inhibition of growth at 10 µM (HCT-15) [%]	inhibition of growth at 10 µM (SK-MEL-2) [%]	inhibition of growth at 10 µM (UACC-62) [%]	inhibition of growth at 10 µM (OVCAR-3) [%]	inhibition of growth at 10 µM (SR) [%]	inhibition of growth at 10 µM (SF-268) [%]	IC50 [1] [µM]	inhibition of growth at 10 µM (SNB-19) [%]	inhibition of growth at 10 µM (OVCAR-8) [%]	inhibition of growth at 10 µM (KM12) [%]	inhibition of growth at 10 µM (IGROV-1) [%]	inhibition of growth at 10 µM (U-251) [%]	inhibition of growth at 10 µM (OVCAR-5) [%]	inhibition of growth at 10 µM (SK-MEL-5) [%]	inhibition of growth at 10 µM (SW-620) [%]	inhibition of growth at 10 µM (HOP-92) [%]	IC50 (L132) [µM]	inhibition of growth at 10 µM (MDA-MB-468) [%]	also measured
COc1cc(NC(=O)c2cccc(-c3cc(=O)c4c(O)c(OC)c(OC)cc4o3)c2)cc(OC)c1OC	37.5	55.2	40.1	30.4	50.6	76.2	45.6	38.1	> 100	50	76.9	46.1	29.6	55.2	22.6	60.8	26.7	43.9	> 100	40.1	inhibition of growth at 10 µM (ACHN): 83.7%; inhibition of growth at 10 µM (HT-29): 37.2%
COc1cc2oc(-c3cccc(NC(=O)c4ccc5c(c4)OCO5)c3)cc(=O)c2c(OC)c1OC	22.9	64.5	67.9	37.6	50	47	88.5	51.9	> 100	54.4	53.7	48.7	53	67.5	6.14	83.6	36	106	55	24.5	inhibition of growth at 10 µM (ACHN): 52.2%; inhibition of growth at 10 µM (HT-29): 70.6%
COc1cc(NC(=O)c2cccc(-c3cc(=O)c4c(OC)c(OC)c(OC)cc4o3)c2)cc(OC)c1OC	59.4	51.4	59.3	58.3	49.5	59.2	70.2	32.9	67.6	43.7	69.1	54.2	48.2	55.1	14	91.7	33	75.3	> 100	52.6	Activity (HeLa [2]): 13.8%; Activity (HeLa [3]): 1.8%; Activity (HeLa [4]): 24%; Activity (HeLa [5]): 6.8%; Activity (HeLa [6]): 1%; Activity (HeLa [7]): 11.8%; Activity (HeLa [8]): Active; Activity (HeLa [9]): 4.4%; Activity (HeLa [10]): 5.7%; Activity (HeLa [11]): 13.4%; inhibition of growth at 10 µM (ACHN): 43.3%; Activity (HeLa [12]): 22.6%; Activity (HeLa [13]): 4.2%; inhibition of growth at 10 µM (HT-29): 69%
